In ChEMBL document CHEMBL1275531, “Genomewide expression profiling of cryptolepine-induced toxicity in Saccharomyces cerevisiae” (Antimicrob Agents Chemother, 2008):
Active and inactive are the calls of the source. No cut-off for these calls is given here.

How the values were obtained:
Saccharomyces cerevisiae [1] = experiment: Downregulation of FET4 gene expression in Saccharomyces cerevisiae relative to untreated control; format: functional
In short: (§1)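 Δerg6 cells treated 15 h at 7.5 or 17 μM, with the eight microarray hybridizations pooled. A gene counted as changed when two-tailed Student t test on log-transformed ratios gave P below 0.01 for ratio equal to 1. Genes grouped by GO biological-process category.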

Saccharomyces cerevisiae [2] = experiment: Downregulation of FRE1 gene expression in Saccharomyces cerevisiae relative to untreated control; format: functional; in short: as §1
Saccharomyces cerevisiae [3] = experiment: Downregulation of PHO5 gene expression in Saccharomyces cerevisiae at 17 uM after 15 hrs by microarray analysis relative to untreated control; format: functional
In short: (§2)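 BY4741Δerg6 cells exposed 15 h to 7.5 or 17 μM; total RNA, 15 μg, used for Cy3/Cy5-dUTP indirect labeling. Arrays prehybridized at 42°C for 45 min, then hybridized in 50% formamide, 5× SSC. Each dose done in duplicate, each RNA hybridized twice with dye swap; treated/untreated fluorescence ratios log-transformed.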

Saccharomyces cerevisiae [4] = experiment: Upregulation of TPS1 gene expression in Saccharomyces cerevisiae at 17 uM after 15 hrs by microarray analysis relative to untreated control; format: functional; in short: as §2
Saccharomyces cerevisiae [5] = experiment: Downregulation of FIT3 gene expression in Saccharomyces cerevisiae at 7.5 uM after 15 hrs by microarray analysis relative to untreated control; format: functional; in short: as §2
Saccharomyces cerevisiae [6] = experiment: Downregulation of PHO5 gene expression in Saccharomyces cerevisiae at 7.5 uM after 15 hrs by qRT-PCR relative to untreated control; format: functional
In short: (§3)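 qRT-PCR used aliquots of the microarray RNA (treated and untreated Δerg6, 7.5 or 17 μM, 15 h) plus two additional biological replicates. Cycling was 95°C 10 min, then 40 cycles of 95°C 15 s and 60°C 1 min, with a dissociation curve. Genomic DNA 10-fold dilution standard curves; no-template and no-enzyme controls in triplicate; relative expression by ΔΔCT.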

Saccharomyces cerevisiae [7] = experiment: Upregulation of TPS1 gene expression in Saccharomyces cerevisiae at 7.5 uM after 15 hrs by qRT-PCR relative to untreated control; format: functional
In short: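 BY4741Δerg6 yeast (standardized to OD600 0.05 in YPD after 15-h 30°C preculture) grown with cryptolepine (1 mM methanol stock diluted) for 15 h; total RNA extracted, aliquots from microarray samples plus two additional biological replicates used for qRT-PCR: 95°C 10 min, 40 cycles 95°C 15 s/60°C 1 min, dissociation curve; genomic DNA standard curves; relative expression versus untreated by ΔΔCT.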

Saccharomyces cerevisiae [8] = experiment: Downregulation of FTR1 gene expression in Saccharomyces cerevisiae relative to untreated control; format: functional; in short: as §1
Saccharomyces cerevisiae [9] = experiment: Downregulation of TIS11 gene expression in Saccharomyces cerevisiae at 7.5 uM after 15 hrs by qRT-PCR relative to untreated control; format: functional; in short: as §3
Saccharomyces cerevisiae [10] = experiment: Downregulation of ARN2 gene expression in Saccharomyces cerevisiae relative to untreated control; format: functional; in short: as §1
Saccharomyces cerevisiae [11] = experiment: Downregulation of FET3 gene expression in Saccharomyces cerevisiae relative to untreated control; format: functional; in short: as §1
Saccharomyces cerevisiae [12] = experiment: Upregulation of HSP26 gene expression in Saccharomyces cerevisiae at 7.5 uM after 15 hrs by qRT-PCR relative to untreated control; format: functional; in short: as §3
Saccharomyces cerevisiae [13] = experiment: Cytotoxicity against Saccharomyces cerevisiae BY4741 harboring deltaerg6 mutant gene at <10 uM after 4 hrs; format: functional, organism-based
In short: (§4)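 Growth assay: strains precultured in YPD at 30°C for 15 h, shaking 250 rpm in the dark, then standardized to OD600 0.05 in the same medium. Grown in triplicate with a range of concentrations (methanol stock, diluted before use) under continuous 4 h treatment; growth read as OD600 and inhibitory concentrations taken from the plots.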

Saccharomyces cerevisiae [14] = experiment: Upregulation of HSP26 gene expression in Saccharomyces cerevisiae at 17 uM after 15 hrs by qRT-PCR relative to untreated control; format: functional; in short: as §3
Saccharomyces cerevisiae [15] = experiment: Downregulation of FRE5 gene expression in Saccharomyces cerevisiae relative to untreated control; format: functional; in short: as §1
Saccharomyces cerevisiae [16] = experiment: Downregulation of FIT2 gene expression in Saccharomyces cerevisiae relative to untreated control; format: functional; in short: as §1
Saccharomyces cerevisiae [17] = experiment: Cytotoxicity against Saccharomyces cerevisiae; format: functional; in short: as §4
Saccharomyces cerevisiae [18] = experiment: Downregulation of ARN2 gene expression in Saccharomyces cerevisiae at 17 uM after 15 hrs by microarray analysis relative to untreated control; format: functional; in short: as §2
Saccharomyces cerevisiae [19] = experiment: Downregulation of FIT3 gene expression in Saccharomyces cerevisiae relative to untreated control; format: functional; in short: as §1
Saccharomyces cerevisiae [20] = experiment: Downregulation of ARN2 gene expression in Saccharomyces cerevisiae at 7.5 uM after 15 hrs by qRT-PCR relative to untreated control; format: functional; in short: as §3
Saccharomyces cerevisiae [21] = experiment: Downregulation of FIT3 gene expression in Saccharomyces cerevisiae at 7.5 uM after 15 hrs by qRT-PCR relative to untreated control; format: functional; in short: as §3
Saccharomyces cerevisiae [22] = experiment: Upregulation of FET5 gene expression in Saccharomyces cerevisiae relative to untreated control; format: functional; in short: as §1
Saccharomyces cerevisiae [23] = experiment: Downregulation of SMF1 gene expression in Saccharomyces cerevisiae relative to untreated control; format: functional; in short: as §1
Saccharomyces cerevisiae [24] = experiment: Downregulation of glucose catabolic process related gene expression in Saccharomyces cerevisiae; format: functional, organism-based; in short: as §1
Saccharomyces cerevisiae [25] = experiment: Downregulation of FIT3 gene expression in Saccharomyces cerevisiae at 17 uM after 15 hrs by qRT-PCR relative to untreated control; format: functional; in short: as §3
Saccharomyces cerevisiae [26] = experiment: Downregulation of TIS11 gene expression in Saccharomyces cerevisiae at 17 uM after 15 hrs by qRT-PCR relative to untreated control; format: functional; in short: as §3
Saccharomyces cerevisiae [27] = experiment: Downregulation of PHO5 gene expression in Saccharomyces cerevisiae at 17 uM after 15 hrs by qRT-PCR relative to untreated control; format: functional; in short: as §3
Saccharomyces cerevisiae [28] = experiment: Downregulation of PHO5 gene expression in Saccharomyces cerevisiae at 7.5 uM after 15 hrs by microarray analysis relative to untreated control; format: functional; in short: as §2
Saccharomyces cerevisiae [29] = experiment: Downregulation of ARN2 gene expression in Saccharomyces cerevisiae at 17 uM after 15 hrs by qRT-PCR relative to untreated control; format: functional; in short: as §3
Saccharomyces cerevisiae [30] = experiment: Upregulation of TPS1 gene expression in Saccharomyces cerevisiae at 17 uM after 15 hrs by qRT-PCR relative to untreated control; format: functional; in short: as §3
Saccharomyces cerevisiae [31] = experiment: Downregulation of ARN2 gene expression in Saccharomyces cerevisiae at 7.5 uM after 15 hrs by microarray analysis relative to untreated control; format: functional; in short: as §2
Saccharomyces cerevisiae [32] = experiment: Downregulation of ARN1 gene expression in Saccharomyces cerevisiae relative to untreated control; format: functional; in short: as §1
Saccharomyces cerevisiae [33] = experiment: Downregulation of TIS11 gene expression in Saccharomyces cerevisiae at 17 uM after 15 hrs by microarray analysis relative to untreated control; format: functional; in short: as §2
Saccharomyces cerevisiae [34] = experiment: Downregulation of TIS11 gene expression in Saccharomyces cerevisiae at 7.5 uM after 15 hrs by microarray analysis relative to untreated control; format: functional; in short: as §2
Saccharomyces cerevisiae [35] = experiment: Upregulation of HSP26 gene expression in Saccharomyces cerevisiae at 7.5 uM after 15 hrs by microarray analysis relative to untreated control; format: functional; in short: as §2
Saccharomyces cerevisiae [36] = experiment: Cytotoxicity against Saccharomyces cerevisiae BY4741 harboring deltaerg6 mutant gene after 4 hrs; format: functional, organism-based; settings: BY4741, 4 h; in short: as §4
Saccharomyces cerevisiae [37] = experiment: Downregulation of FRE6 gene expression in Saccharomyces cerevisiae relative to untreated control; format: functional; in short: as §1
Saccharomyces cerevisiae [38] = experiment: Downregulation of FTH1 gene expression in Saccharomyces cerevisiae relative to untreated control; format: functional; in short: as §1
Saccharomyces cerevisiae [39] = experiment: Upregulation of SMF2 gene expression in Saccharomyces cerevisiae relative to untreated control; format: functional; in short: as §1
Saccharomyces cerevisiae [40] = experiment: Upregulation of TPS1 gene expression in Saccharomyces cerevisiae at 7.5 uM after 15 hrs by microarray analysis relative to untreated control; format: functional; in short: as §2
Saccharomyces cerevisiae [41] = experiment: Upregulation of FRE2 gene expression in Saccharomyces cerevisiae relative to untreated control; format: functional; in short: as §1
Saccharomyces cerevisiae [42] = experiment: Downregulation of FIT3 gene expression in Saccharomyces cerevisiae at 17 uM after 15 hrs by microarray analysis relative to untreated control; format: functional; in short: as §2
Saccharomyces cerevisiae [43] = experiment: Upregulation of HSP26 gene expression in Saccharomyces cerevisiae at 17 uM after 15 hrs by microarray analysis relative to untreated control; format: functional; in short: as §2
Saccharomyces cerevisiae [44] = experiment: Downregulation of siderophore transport related gene expression in Saccharomyces cerevisiae; format: functional, organism-based; in short: as §1
Saccharomyces cerevisiae [45] = experiment: Downregulation of fungal type cell wall related gene expression in Saccharomyces cerevisiae; format: functional, organism-based; in short: as §1
Saccharomyces cerevisiae [46] = experiment: Downregulation of SMF3 gene expression in Saccharomyces cerevisiae relative to untreated control; format: functional; in short: as §1
Saccharomyces cerevisiae [47] = experiment: Downregulation of acid phosphatase activity related gene expression in Saccharomyces cerevisiae; format: functional, organism-based; in short: as §1
Saccharomyces cerevisiae [48] = experiment: Downregulation of SIT1 gene expression in Saccharomyces cerevisiae relative to untreated control; format: functional; in short: as §1
Saccharomyces cerevisiae [49] = experiment: Cytotoxicity against Saccharomyces cerevisiae JN394 harboring deltarad52 mutant gene after 4 hrs; format: functional, organism-based; settings: JN394, 4 h; in short: as §4
Saccharomyces cerevisiae [50] = experiment: Downregulation of stress response related gene expression in Saccharomyces cerevisiae; format: functional, organism-based; settings: in the assay text read “Upregulation” for “Downregulation”; in short: as §1
Saccharomyces cerevisiae [51] = experiment: Downregulation of FIT1 gene expression in Saccharomyces cerevisiae relative to untreated control; format: functional; in short: as §1

C[n+]1c2ccccc2cc2[n-]c3ccccc3c21.Cl [CRYPTOLEPINE HYDROCHLORIDE]
fold change (FC) (Saccharomyces cerevisiae [1]): 1.79 | fold change (FC) (Saccharomyces cerevisiae [2]): 0.78 | fold change (FC) (Saccharomyces cerevisiae [3]): 2.05 | fold change (FC) (Saccharomyces cerevisiae [4]): 1.01 | fold change (FC) (Saccharomyces cerevisiae [5]): 3.3 | fold change (FC) (Saccharomyces cerevisiae [6]): 1.73 | fold change (FC) (Saccharomyces cerevisiae [7]): 0.96 | fold change (FC) (Saccharomyces cerevisiae [8]): 0.49 | fold change (FC) (Saccharomyces cerevisiae [9]): 3.3 | fold change (FC) (Saccharomyces cerevisiae [10]): 3.01 | fold change (FC) (Saccharomyces cerevisiae [11]): 1.11 | fold change (FC) (Saccharomyces cerevisiae [12]): 2.49 | Activity (Saccharomyces cerevisiae [13]): Active | fold change (FC) (Saccharomyces cerevisiae [14]): 3.51 | fold change (FC) (Saccharomyces cerevisiae [15]): 1.01 | fold change (FC) (Saccharomyces cerevisiae [16]): 1.94 | IC20 (Saccharomyces cerevisiae [17]): 7.5 µM | IC40 (Saccharomyces cerevisiae [17]): 17 µM | fold change (FC) (Saccharomyces cerevisiae [18]): 3.32 | fold change (FC) (Saccharomyces cerevisiae [19]): 3.46 | fold change (FC) (Saccharomyces cerevisiae [20]): 4.06 | fold change (FC) (Saccharomyces cerevisiae [21]): 5.57 | fold change (FC) (Saccharomyces cerevisiae [22]): 0.8 | fold change (FC) (Saccharomyces cerevisiae [23]): 0.35 | Activity (Saccharomyces cerevisiae [24]): Active | fold change (FC) (Saccharomyces cerevisiae [25]): 2.01 | fold change (FC) (Saccharomyces cerevisiae [26]): 3.46 | fold change (FC) (Saccharomyces cerevisiae [27]): 2.27 | fold change (FC) (Saccharomyces cerevisiae [28]): 1.88 | fold change (FC) (Saccharomyces cerevisiae [29]): 4.9 | fold change (FC) (Saccharomyces cerevisiae [30]): 1.03 | fold change (FC) (Saccharomyces cerevisiae [31]): 2.18 | fold change (FC) (Saccharomyces cerevisiae [32]): 1.07 | fold change (FC) (Saccharomyces cerevisiae [33]): 2.31 | fold change (FC) (Saccharomyces cerevisiae [34]): 2.35 | fold change (FC) (Saccharomyces cerevisiae [35]): 2.09 | IC50 (Saccharomyces cerevisiae [36]): 25 µM | fold change (FC) (Saccharomyces cerevisiae [37]): 0.08 | fold change (FC) (Saccharomyces cerevisiae [38]): 0.53 | fold change (FC) (Saccharomyces cerevisiae [39]): 0.09 | fold change (FC) (Saccharomyces cerevisiae [40]): 1.24 | fold change (FC) (Saccharomyces cerevisiae [41]): 0.13 | fold change (FC) (Saccharomyces cerevisiae [42]): 2.36 | fold change (FC) (Saccharomyces cerevisiae [43]): 3.54 | Activity (Saccharomyces cerevisiae [44]): Active | Activity (Saccharomyces cerevisiae [45]): Active | fold change (FC) (Saccharomyces cerevisiae [46]): 1.24 | Activity (Saccharomyces cerevisiae [47]): Active | fold change (FC) (Saccharomyces cerevisiae [48]): 1.57 | IC50 (Saccharomyces cerevisiae [49]): 20.3 µM | Activity (Saccharomyces cerevisiae [50]): Active | fold change (FC) (Saccharomyces cerevisiae [51]): 2.13
